What all share (assay type): physicochemical
A short description of data set [1]: Saturated solubility of compound in phenoxy ethanol.
Data set [2] can be described thus: Saturated solubility of compound in water. A digest of the protocol: (§1)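 Saturated solubility in the named medium (water or buffer at the stated pH), reported in mg ml−1. Levels below the detection limit are reported as BLOQ.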
A short description of data set [3]: Saturated solubility of compound in propylene glycol.
Data set [4] is described as follows: Saturated solubility of compound in benzyl alcohol.
Data set [5] can be described thus: Saturated solubility of compound in buffer at pH 5.5. The essentials: as §1
Data set [6] is described as follows: Saturated solubility of compound in glycerin.
Data set [7] in a line: Saturated solubility of compound in transcutol p.
A short description of data set [8]: Saturated solubility of compound in dimethyl isosorbide.
Data set [9] in a line: Saturated solubility of compound in buffer at pH 3.5. A digest of the protocol: as §1
Data set [10] in a line: Saturated solubility of compound in ethanol.
Data set [11] is described as follows: Saturated solubility of compound in buffer at pH 4.5. A digest of the protocol:
as §1

The nature of data set [12]: Saturated solubility of compound in isopropanol.
A short description of data set [13]: Saturated solubility of compound in isopropyl myristate.
Data set [14] can be described thus: Saturated solubility of compound in buffer at pH 7. The essentials:
as §1

Data set [15] in a line: Saturated solubility of compound in oleyl-alcohol.
Data set [16] can be described thus: Saturated solubility of compound in crodamol-GTC.
A short description of data set [17]: Solubility of compound at pH 7.4. Conditions: buffer.

These results are taken from ChEMBL document CHEMBL4354791, “Different solid forms for optimizing route of administration of the herpes drug Pritelivir” (Medchemcomm, 2019).

Each structure is given as a SMILES string. In brackets after ≈: the same amount, converted by molar mass.

By solubility (thermodynamic) is commonly meant solubility found after equilibrating the solid with the medium. What is called solubility is how much of the substance goes into solution per volume. Take `CS(=O)(=O)O.Cc1nc(N(C)C(=O)Cc2ccc(-c3ccccn3)cc2)sc1S(N)(=O)=O` [PRITELIVIR MESYLATE]: the solubility (thermodynamic) in data set [1] is 10700 µg/mL; in data set [3], 4700 µg/mL; in data set [5], 200 µg/mL; in data set [6], 13100 µg/mL; in data set [7], 1300 µg/mL; in data set [10], 700 µg/mL. Also, the solubility was 1200 µg/mL in [2] (water, read-out: solubility); 2000 µg/mL in data set [4]; “Bld” in data set [8] (BLD = below limit of detection); 1300 µg/mL in data set [9]; 400 µg/mL in data set [11].
Turning to `Cc1nc(N(C)C(=O)Cc2ccc(-c3ccccn3)cc2)sc1S(N)(=O)=O` [PRITELIVIR], the solubility (thermodynamic) stood at 2200 µg/mL (≈ 5470 µM) in data set [1]; 400 µg/mL (≈ 994 µM) in data set [12]; 100 µg/mL (≈ 248 µM) in [13]; 28400 µg/mL (≈ 70600 µM) in [3]; 100 µg/mL (≈ 248 µM) in data set [14]; 100 µg/mL (≈ 248 µM) in data set [15]. The solubility (thermodynamic) in [5] turned out to be 100 µg/mL (≈ 248 µM); in data set [6], 500 µg/mL (≈ 1240 µM); in data set [7] it was 44800 µg/mL (≈ 111000 µM); in [16], 200 µg/mL (≈ 497 µM); in data set [10], 300 µg/mL (≈ 745 µM). Besides, the solubility entry in data set [2] (buffer, BLD = below limit of detection) was “Bld”; in [4] it was 2200 µg/mL (≈ 5470 µM); in data set [8], 82300 µg/mL (≈ 204000 µM); in [9], 100 µg/mL (≈ 248 µM); in [11], 100 µg/mL (≈ 248 µM); in data set [17], 11.5 µg/mL (≈ 28.6 µM).
